# According to ChEMBL document CHEMBL1629456, “ApoA-I mimetic peptides promote pre-β HDL formation in vivo causing remodeling of HDL and triglyceride accumulation at higher dose” (Bioorg Med Chem, 2010):
# Activity calls are given as the source filed them. The calls are words filed in the database; no cut-off is given here. *1 amine or outer side, *2 acyl side, *3 side chain or, on linkers, in order; H or OH if unused. Where a SMILES comes first, the peptide text is derived from it. [ ]: non-standard residue; d: D form. Gly(oct-7-en-1-yl) = C=CCCCCCC[C@H](N)C(=O)O; Ala(5-hexenyl) = C=CCCCCC[C@H](N)C(=O)O; dNle(6-vinyl) = C=CCCCC[C@@H](N)C(=O)O; Gly(octyl) = CCCCCCCC[C@H](N)C(=O)O; X1 = CCCCCCC[C@H](N[*:1])C(=O)[*:2]
# How the values were obtained:
# Plasma = assay: Induction of pre-beta HDL formation in human plasma after 2 hrs by ELISA; format: functional, cell-free
# In short: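 Increasing peptide concentrations were incubated with normal human plasma at 37 °C for 2 h. Pre-β HDL was quantified by a commercial human pre-β HDL ELISA.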
# [1] = Plasma concentration in C57/BL6 mouse at 60 mg/kg, sc after 3 hrs; format: ADME, organism-based, C57Bl/6; parameters: dose 60 mg/kg, route subcutaneous
# In short: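 Male C57Bl/6 mice were dosed subcutaneously with peptide in 50 mM mannitol/PBS. Serum was taken by cardiac puncture, and peptide was measured by LC–MS/MS after acetonitrile protein precipitation.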
# [2] = target: Phospholipid-transporting ATPase ABCA1 (Mus musculus, UniProt P41233); assay: Induction of ABCA1-mediated [3H]cholesterol efflux in mouse RAW 264.7 macrophages after 24 hrs
# Phospholipid-transporting ATPase ABCA1, sequence (P41233 whole entry): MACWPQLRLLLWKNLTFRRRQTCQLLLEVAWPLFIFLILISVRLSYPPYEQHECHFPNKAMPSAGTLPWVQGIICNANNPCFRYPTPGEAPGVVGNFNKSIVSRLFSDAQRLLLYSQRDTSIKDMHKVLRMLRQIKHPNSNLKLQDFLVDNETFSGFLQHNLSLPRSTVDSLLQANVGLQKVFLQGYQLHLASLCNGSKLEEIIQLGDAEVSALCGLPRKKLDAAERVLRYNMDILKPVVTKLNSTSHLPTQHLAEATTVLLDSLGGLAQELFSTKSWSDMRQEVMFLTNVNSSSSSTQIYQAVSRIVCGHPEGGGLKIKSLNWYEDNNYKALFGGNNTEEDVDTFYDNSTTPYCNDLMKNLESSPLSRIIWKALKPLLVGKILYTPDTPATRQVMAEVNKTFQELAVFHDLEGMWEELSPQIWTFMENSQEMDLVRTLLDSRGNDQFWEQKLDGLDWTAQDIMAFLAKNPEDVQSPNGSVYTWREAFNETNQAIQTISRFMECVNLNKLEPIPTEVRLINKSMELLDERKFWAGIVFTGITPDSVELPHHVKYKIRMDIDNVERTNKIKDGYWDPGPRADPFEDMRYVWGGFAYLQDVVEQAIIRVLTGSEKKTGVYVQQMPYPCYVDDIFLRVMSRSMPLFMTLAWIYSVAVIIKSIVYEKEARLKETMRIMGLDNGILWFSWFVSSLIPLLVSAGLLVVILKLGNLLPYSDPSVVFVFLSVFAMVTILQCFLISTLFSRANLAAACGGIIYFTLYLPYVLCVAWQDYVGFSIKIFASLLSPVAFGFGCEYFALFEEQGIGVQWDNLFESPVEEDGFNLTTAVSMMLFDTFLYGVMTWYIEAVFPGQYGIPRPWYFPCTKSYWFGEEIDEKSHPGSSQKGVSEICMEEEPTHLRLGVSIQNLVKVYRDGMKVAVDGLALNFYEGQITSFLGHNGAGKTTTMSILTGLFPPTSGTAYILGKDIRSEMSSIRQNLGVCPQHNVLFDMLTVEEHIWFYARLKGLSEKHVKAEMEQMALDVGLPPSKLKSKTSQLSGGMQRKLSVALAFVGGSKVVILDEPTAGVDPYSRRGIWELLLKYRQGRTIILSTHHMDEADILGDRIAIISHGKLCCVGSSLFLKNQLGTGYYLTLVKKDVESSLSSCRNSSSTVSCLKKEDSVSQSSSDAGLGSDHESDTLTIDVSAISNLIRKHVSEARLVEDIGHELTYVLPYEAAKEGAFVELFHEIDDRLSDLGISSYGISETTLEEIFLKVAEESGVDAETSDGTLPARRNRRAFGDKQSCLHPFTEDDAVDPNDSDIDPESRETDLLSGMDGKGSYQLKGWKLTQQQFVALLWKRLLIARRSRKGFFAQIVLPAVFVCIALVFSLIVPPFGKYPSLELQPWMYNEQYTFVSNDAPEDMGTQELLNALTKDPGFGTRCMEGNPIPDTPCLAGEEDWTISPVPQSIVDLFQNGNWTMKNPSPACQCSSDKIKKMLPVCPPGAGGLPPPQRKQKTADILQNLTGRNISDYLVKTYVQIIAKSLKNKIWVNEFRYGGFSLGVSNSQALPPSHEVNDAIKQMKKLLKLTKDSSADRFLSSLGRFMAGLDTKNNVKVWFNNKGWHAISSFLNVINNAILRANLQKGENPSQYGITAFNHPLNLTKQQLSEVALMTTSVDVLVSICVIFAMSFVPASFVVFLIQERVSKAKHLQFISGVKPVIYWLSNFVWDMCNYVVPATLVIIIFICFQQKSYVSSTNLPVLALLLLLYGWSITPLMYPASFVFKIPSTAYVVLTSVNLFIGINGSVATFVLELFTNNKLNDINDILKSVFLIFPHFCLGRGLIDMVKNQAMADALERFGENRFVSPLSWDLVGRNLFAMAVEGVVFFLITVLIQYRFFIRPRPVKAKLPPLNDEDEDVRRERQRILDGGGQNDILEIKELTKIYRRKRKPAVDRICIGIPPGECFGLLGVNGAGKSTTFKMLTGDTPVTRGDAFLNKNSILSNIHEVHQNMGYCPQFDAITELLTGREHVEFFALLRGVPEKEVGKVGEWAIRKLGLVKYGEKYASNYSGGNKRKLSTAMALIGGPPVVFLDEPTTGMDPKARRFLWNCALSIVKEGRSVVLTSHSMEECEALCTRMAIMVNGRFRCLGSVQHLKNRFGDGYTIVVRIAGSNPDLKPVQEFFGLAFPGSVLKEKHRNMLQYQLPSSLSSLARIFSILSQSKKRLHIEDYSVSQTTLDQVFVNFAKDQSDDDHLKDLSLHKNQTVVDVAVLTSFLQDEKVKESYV
# Mus musculus [3] = assay: Effect on triglyceride level in C57/BL6 mouse at 60 mg/kg, sc after 1 hr; format: functional, organism-based; parameters: dose 60 mg/kg; settings: C57Bl/6
# In short: (§1)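 Male C57Bl/6 mice (≥12 weeks, chow-fed) given peptide subcutaneously in 50 mM mannitol/PBS vehicle. Serum was collected by cardiac puncture at 1 or 3 h, clotted 1 h at room temperature and spun at 10,000g. Serum triglyceride was measured by enzymatic colorimetric assay, with 3–5 animals per dose and time point.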
# Mus musculus [4] = assay: Effect on triglyceride level in C57/BL6 mouse at 20 mg/kg, sc after 1 hr; format: functional, organism-based; parameters: dose 20 mg/kg; settings: C57Bl/6; in short: as §1
# [5] = target: Lipoprotein lipase (Bos taurus) (UniProt P11151); assay: Inhibition of Lipoprotein lipase in vitro
# Mus musculus [6] = assay: Effect on triglyceride level in C57/BL6 mouse at 20 mg/kg, sc after 3 hrs; format: functional, organism-based; parameters: dose 20 mg/kg; settings: C57Bl/6; in short: as §1
concentration at 3 h [1],EC50 [2],IC50 [5],Molecule,Activity (Plasma),further results
–,–,–,C=CCCCCCC[C@H](NC(=O)[C@H](CCC(=O)O)NC(=O)[C@H](CC(N)=O)NC(=O)[C@H](CC(C)C)NC(=O)[C@H](CCCCN)NC(=O)[C@H](CCC(=O)O)NC(=O)[C@H](CCCNC(=N)N)NC(=O)[C@H](Cc1ccccc1)NC(=O)[C@H](CCC(=O)O)NC(=O)[C@H](CC(=O)O)NC(=O)[C@H](CC(C)C)NC(=O)[C@@H](NC(=O)[C@@H]1CCCN1C(C)=O)C(C)C)C(=O)N[C@@H](CC(C)C)C(=O)N[C@@H](CCC(=O)O)C(=O)N[C@@H](C)C(=O)N[C@@H](CC(C)C)C(=O)N[C@@H](CCCCN)C(=O)N[C@@H](CCC(N)=O)C(=O)N[C@@H](CCCCN)C(=O)N[C@@H](CC(C)C)C(=O)N[C@@H](CCCCN)C(N)=O (Ac-PVLDEFREKLNE[Gly(oct-7-en-1-yl)]LEALKQKLK-NH2),Dose-dependent effect,–
188 µM,0.7 µM,–,CCCCCCCC[C@H](NC(=O)[C@H](CCC(=O)O)NC(=O)[C@H](CC(N)=O)NC(=O)[C@H](CC(C)C)NC(=O)[C@H](CCCCN)NC(=O)[C@H](CCC(=O)O)NC(=O)[C@H](CCCN=C(N)N)NC(=O)[C@H](Cc1ccccc1)NC(=O)[C@H](CCC(=O)O)NC(=O)[C@H](CC(=O)O)NC(=O)[C@H](CC(C)C)NC(=O)[C@@H](NC(=O)[C@@H]1CCCN1C(C)=O)C(C)C)C(=O)N[C@@H](CC(C)C)C(=O)N[C@@H](CCC(=O)O)C(=O)N[C@@H](C)C(=O)N[C@@H](CC(C)C)C(=O)N[C@@H](CCCCN)C(=O)N[C@@H](CCC(N)=O)C(=O)N[C@@H](CCCCN)C(=O)N[C@@H](CC(C)C)C(=O)N[C@@H](CCCCN)C(N)=O (Ac-PVLDEFREKLNE[Gly(octyl)]LEALKQKLK-NH2),–,–
–,–,88 µM,CCCCCCCC[C@H](NC(=O)[C@H](CCC(=O)O)NC(=O)[C@H](CC(N)=O)NC(=O)[C@H](CC(C)C)NC(=O)[C@H](CCCCN)NC(=O)[C@H](CCC(=O)O)NC(=O)[C@H](CCCNC(=N)N)NC(=O)[C@H](Cc1ccccc1)NC(=O)[C@H](CCC(=O)O)NC(=O)[C@H](CC(=O)O)NC(=O)[C@H](CC(C)C)NC(=O)[C@@H](NC(=O)[C@@H]1CCCN1C(C)=O)C(C)C)C(=O)N[C@@H](CC(C)C)C(=O)N[C@@H](CCC(=O)O)C(=O)N[C@@H](C)C(=O)N[C@@H](CC(C)C)C(=O)N[C@@H](CCCCN)C(=O)N[C@@H](CCC(N)=O)C(=O)N[C@@H](CCCCN)C(=O)N[C@@H](CC(C)C)C(=O)N[C@@H](CCCCN)C(N)=O (Ac-PVLDEFREKLNE[Gly(octyl)]LEALKQKLK-NH2),Dose-dependent effect,Activity (Mus musculus [3]): inactive; Activity (Mus musculus [4]): inactive; Activity (Mus musculus [6]): inactive
–,–,–,CCCCCCC[C@H](NC(=O)[C@H](CCC(=O)O)NC(=O)[C@H](CC(N)=O)NC(=O)[C@H](CC(C)C)NC(=O)[C@H](CCCCN)NC(=O)[C@H](CCC(=O)O)NC(=O)[C@H](CCCNC(=N)N)NC(=O)[C@H](Cc1ccccc1)NC(=O)[C@H](CCC(=O)O)NC(=O)[C@H](CC(=O)O)NC(=O)[C@H](CC(C)C)NC(=O)[C@@H](NC(=O)[C@@H]1CCCN1C(C)=O)C(C)C)C(=O)N[C@@H](CC(C)C)C(=O)N[C@@H](CCC(=O)O)C(=O)N[C@@H](C)C(=O)N[C@@H](CC(C)C)C(=O)N[C@@H](CCCCN)C(=O)N[C@@H](CCC(N)=O)C(=O)N[C@@H](CCCCN)C(=O)N[C@@H](CC(C)C)C(=O)N[C@@H](CCCCN)C(N)=O (Ac-PVLDEFREKLNE[X1]LEALKQKLK-NH2),Dose-dependent effect,–
137 µM,–,44 µM,CCCCCCC[C@H](NC(=O)[C@H](CCC(=O)O)NC(=O)[C@H](CC(N)=O)NC(=O)[C@H](CC(C)C)NC(=O)[C@H](CCCCN)NC(=O)[C@H](CCC(=O)O)NC(=O)[C@H](CCCNC(=N)N)NC(=O)[C@H](CCCCCCC)NC(=O)[C@H](CCC(=O)O)NC(=O)[C@H](CC(=O)O)NC(=O)[C@H](CC(C)C)NC(=O)[C@@H](NC(=O)[C@@H]1CCCN1C(C)=O)C(C)C)C(=O)N[C@@H](CC(C)C)C(=O)N[C@@H](CCC(=O)O)C(=O)N[C@@H](C)C(=O)N[C@@H](CC(C)C)C(=O)N[C@@H](CCCCN)C(=O)N[C@@H](CCC(N)=O)C(=O)N[C@@H](CCCCN)C(=O)N[C@@H](CC(C)C)C(=O)N[C@@H](CCCCN)C(N)=O (Ac-PVLDE[X1]REKLNE[X1]LEALKQKLK-NH2),–,Activity (Mus musculus [3]): inactive; Activity (Mus musculus [4]): inactive; Activity (Mus musculus [6]): inactive
116 µM,0.8 µM,–,C=CCCCCC[C@H](NC(=O)[C@H](CCC(=O)O)NC(=O)[C@H](CC(N)=O)NC(=O)[C@H](CC(C)C)NC(=O)[C@H](CCCCN)NC(=O)[C@H](CCC(=O)O)NC(=O)[C@H](CCCN=C(N)N)NC(=O)[C@@H](CCCCC=C)NC(=O)[C@H](CCC(=O)O)NC(=O)[C@H](CC(=O)O)NC(=O)[C@H](CC(C)C)NC(=O)[C@@H](NC(=O)[C@@H]1CCCN1C(C)=O)C(C)C)C(=O)N[C@@H](CC(C)C)C(=O)N[C@@H](CCC(=O)O)C(=O)N[C@@H](C)C(=O)N[C@@H](CC(C)C)C(=O)N[C@@H](CCCCN)C(=O)N[C@@H](CCC(N)=O)C(=O)N[C@@H](CCCCN)C(=O)N[C@@H](CC(C)C)C(=O)N[C@@H](CCCCN)C(N)=O (Ac-PVLDE[dNle(6-vinyl)]REKLNE[Ala(5-hexenyl)]LEALKQKLK-NH2),–,–
–,–,100 µM,C=CCCCCC[C@H](NC(=O)[C@H](CCC(=O)O)NC(=O)[C@H](CC(N)=O)NC(=O)[C@H](CC(C)C)NC(=O)[C@H](CCCCN)NC(=O)[C@H](CCC(=O)O)NC(=O)[C@H](CCCNC(=N)N)NC(=O)[C@@H](CCCCC=C)NC(=O)[C@H](CCC(=O)O)NC(=O)[C@H](CC(=O)O)NC(=O)[C@H](CC(C)C)NC(=O)[C@@H](NC(=O)[C@@H]1CCCN1C(C)=O)C(C)C)C(=O)N[C@@H](CC(C)C)C(=O)N[C@@H](CCC(=O)O)C(=O)N[C@@H](C)C(=O)N[C@@H](CC(C)C)C(=O)N[C@@H](CCCCN)C(=O)N[C@@H](CCC(N)=O)C(=O)N[C@@H](CCCCN)C(=O)N[C@@H](CC(C)C)C(=O)N[C@@H](CCCCN)C(N)=O (Ac-PVLDE[dNle(6-vinyl)]REKLNE[Ala(5-hexenyl)]LEALKQKLK-NH2),Dose-dependent effect,Activity (Mus musculus [3]): inactive; Activity (Mus musculus [4]): inactive; Activity (Mus musculus [6]): inactive
–,–,–,C=CCCCCC[C@H](NC(=O)[C@H](CCC(=O)O)NC(=O)[C@H](CC(N)=O)NC(=O)[C@H](CC(C)C)NC(=O)[C@H](CCCCN)NC(=O)[C@H](CCC(=O)O)NC(=O)[C@H](CCCNC(=N)N)NC(=O)[C@H](Cc1ccccc1)NC(=O)[C@H](CCC(=O)O)NC(=O)[C@H](CC(=O)O)NC(=O)[C@H](CC(C)C)NC(=O)[C@H](CCCCCC=C)NC(=O)[C@@H]1CCCN1C(C)=O)C(=O)N[C@@H](CC(C)C)C(=O)N[C@@H](CCC(=O)O)C(=O)N[C@@H](C)C(=O)N[C@@H](CC(C)C)C(=O)N[C@@H](CCCCN)C(=O)N[C@@H](CCC(N)=O)C(=O)N[C@@H](CCCCN)C(=O)N[C@@H](CC(C)C)C(=O)N[C@@H](CCCCN)C(N)=O (Ac-P[Ala(5-hexenyl)]LDEFREKLNE[Ala(5-hexenyl)]LEALKQKLK-NH2),inactive,–
–,1.9 µM,–,C=CCCCCC[C@H](NC(=O)[C@H](CCC(=O)O)NC(=O)[C@H](CC(N)=O)NC(=O)[C@H](CC(C)C)NC(=O)[C@H](CCCCN)NC(=O)[C@H](CCC(=O)O)NC(=O)[C@H](CCCN=C(N)N)NC(=O)[C@H](CCCCCC=C)NC(=O)[C@H](CCC(=O)O)NC(=O)[C@H](CC(=O)O)NC(=O)[C@H](CC(C)C)NC(=O)[C@H](CCCCCC=C)NC(=O)[C@@H]1CCCN1C(C)=O)C(=O)N[C@@H](CC(C)C)C(=O)N[C@@H](CCC(=O)O)C(=O)N[C@@H](C)C(=O)N[C@@H](CC(C)C)C(=O)N[C@@H](CCCCN)C(=O)N[C@@H](CCC(N)=O)C(=O)N[C@@H](CCCCN)C(=O)N[C@@H](CC(C)C)C(=O)N[C@@H](CCCCN)C(N)=O (Ac-P[Ala(5-hexenyl)]LDE[Ala(5-hexenyl)]REKLNE[Ala(5-hexenyl)]LEALKQKLK-NH2),–,–
–,6.7 µM,–,C=CCCCCC[C@H](NC(=O)[C@H](CCC(N)=O)NC(=O)[C@H](CCCCN)NC(=O)[C@H](CC(C)C)NC(=O)[C@H](C)NC(=O)[C@H](CCC(=O)O)NC(=O)[C@H](CC(C)C)NC(=O)[C@H](CCCCCC=C)NC(=O)[C@H](CCC(=O)O)NC(=O)[C@H](CC(N)=O)NC(=O)[C@H](CC(C)C)NC(=O)[C@H](CCCCN)NC(=O)[C@H](CCC(=O)O)NC(=O)[C@H](CCCNC(=N)N)NC(=O)[C@H](CCCCCC=C)NC(=O)[C@H](CCC(=O)O)NC(=O)[C@H](CC(=O)O)NC(=O)[C@H](CC(C)C)NC(=O)[C@H](CCCCCC=C)NC(=O)[C@@H]1CCCN1C(C)=O)C(=O)N[C@@H](CC(C)C)C(=O)N[C@@H](CCCCN)C(N)=O (Ac-P[Ala(5-hexenyl)]LDE[Ala(5-hexenyl)]REKLNE[Ala(5-hexenyl)]LEALKQ[Ala(5-hexenyl)]LK-NH2),–,–
–,2 µM,24 µM,CC(=O)N[C@H](CC(=O)O)C(=O)N[C@H](Cc1c[nH]c2ccccc12)C(=O)N[C@H](Cc1ccccc1)C(=O)N[C@H](CCCCN)C(=O)N[C@H](C)C(=O)N[C@H](Cc1ccccc1)C(=O)N[C@H](Cc1ccc(O)cc1)C(=O)N[C@H](CC(=O)O)C(=O)N[C@H](CCCCN)C(=O)N[C@@H](C(=O)N[C@H](C)C(=O)N[C@H](CCC(=O)O)C(=O)N[C@H](CCCCN)C(=O)N[C@H](Cc1ccccc1)C(=O)N[C@H](CCCCN)C(=O)N[C@H](CCC(=O)O)C(=O)N[C@H](C)C(=O)N[C@H](Cc1ccccc1)C(N)=O)C(C)C (Ac-[dD][dW][dF][dK][dA][dF][dY][dD][dK][dV][dA][dE][dK][dF][dK][dE][dA][dF]-NH2),–,–
0.33 µM,> 100 µM,–,Ac-PVLDEFREKLNEELEALKQKLK-NH2,–,–
